Reference: ChEMBL document CHEMBL3045615, “Synthesis and herbicidal evaluation of novel 3-[(alpha-hydroxy-substituted)benzylidene]pyrrolidine-2,4-diones” (J Agric Food Chem, 2005)

Tests used:
Type in all cases: functional
[1] = test system: Echinochloa crus-galli; assay: Herbicidal activity against Echinochloa crus-galli (barnyard grass) assessed as inhibition in green house at 750 g/ha pre-emergence treatment measured after 15 days; settings: 360 h
Outline: (§1)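 Greenhouse pot test. Two replicates per treatment. Control was the same amount of water, N,N-dimethylformamide and Tween 20. Fresh weights were taken 15 days after treatment, and percentage inhibition was calculated relative to controls.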

[2] = test system: Echinochloa crus-galli; assay: Herbicidal activity against Echinochloa crus-galli (barnyard grass) assessed as inhibition in green house at 187.5 g/ha pre-emergence treatment measured after 15 days; settings: 360 h; outline: as §1
[3] = test system: Digitaria sanguinalis; assay: Herbicidal activity against Digitaria sanguinalis (hairy crabgrass) assessed as inhibition in green house at 1500 g/ha pre-emergence treatment measured after 15 days; settings: 360 h; outline: as §1
[4] = test system: Digitaria sanguinalis; assay: Herbicidal activity against Digitaria sanguinalis (hairy crabgrass) assessed as inhibition in green house at 187.5 g/ha pre-emergence treatment measured after 15 days; settings: 360 h; outline: as §1
[5] = test system: Echinochloa crus-galli; assay: Herbicidal activity against Echinochloa crus-galli (barnyard grass) assessed as inhibition of seedling growth at 100 ug/ml at 28 +/- 1 degC measured after 65 hr by cup test
[6] = test system: Digitaria sanguinalis; assay: Herbicidal activity against Digitaria sanguinalis (hairy crabgrass) assessed as inhibition in green house at 93.75 g/ha pre-emergence treatment measured after 15 days; settings: 360 h; outline: as §1
[7] = test system: Echinochloa crus-galli; assay: Herbicidal activity against Echinochloa crus-galli (barnyard grass) assessed as inhibition of seedling growth at 10 ug/ml at 28 +/- 1 degC measured after 65 hr by cup test
[8] = test system: Digitaria sanguinalis; assay: Herbicidal activity against Digitaria sanguinalis (hairy crabgrass) assessed as inhibition in green house at 375 g/ha pre-emergence treatment measured after 15 days; settings: 360 h; outline: as §1
[9] = test system: Echinochloa crus-galli; assay: Herbicidal activity against Echinochloa crus-galli (barnyard grass) assessed as inhibition in green house at 1500 g/ha pre-emergence treatment measured after 15 days; settings: 360 h; outline: as §1
[10] = test system: Digitaria sanguinalis; assay: Herbicidal activity against Digitaria sanguinalis (hairy crabgrass) assessed as inhibition in green house at 750 g/ha pre-emergence treatment measured after 15 days; settings: 360 h; outline: as §1
[11] = test system: Amaranthus retroflexus; assay: Herbicidal activity against Amaranthus retroflexus assessed as inhibition in green house at 1500 g/ha post-emergence treatment measured after 15 days; settings: 360 h; outline: as §1
[12] = test system: Amaranthus retroflexus; assay: Herbicidal activity against Amaranthus retroflexus assessed as inhibition in green house at 1500 g/ha pre-emergence treatment measured after 15 days; settings: 360 h; outline: as §1
[13] = test system: Brassica rapa subsp. oleifera; assay: Herbicidal activity against Brassica rapa subsp. oleifera assessed as inhibition of root growth at 100 ug/ml at 28 +/- 1 degC measured after 65 hr by root test
Outline: (§2)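 Rape seeds were presoaked 4 h in distilled water. About 15 seeds were placed per 6-cm Petri plate on filter paper pre-wetted with 2 mL inhibitor solution. Plates germinated in the dark for 65 h at 28 ± 1 °C. Root length of 10 roots per plate was measured and averaged. Result expressed as percentage inhibition.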

[14] = test system: Echinochloa crus-galli; assay: Herbicidal activity against Echinochloa crus-galli (barnyard grass) assessed as inhibition in green house at 375 g/ha pre-emergence treatment measured after 15 days; settings: 360 h; outline: as §1
[15] = test system: Echinochloa crus-galli; assay: Herbicidal activity against Echinochloa crus-galli (barnyard grass) assessed as inhibition in green house at 1500 g/ha post-emergence treatment measured after 15 days; settings: 360 h; outline: as §1
[16] = test system: Brassica rapa subsp. oleifera; assay: Herbicidal activity against Brassica rapa subsp. oleifera assessed as inhibition in green house at 1500 g/ha pre-emergence treatment measured after 15 days; settings: 360 h; outline: as §1
[17] = test system: Brassica rapa subsp. oleifera; assay: Herbicidal activity against Brassica rapa subsp. oleifera assessed as inhibition in green house at 1500 g/ha post-emergence treatment measured after 15 days; settings: 360 h; outline: as §1
[18] = test system: Brassica rapa subsp. oleifera; assay: Herbicidal activity against Brassica rapa subsp. oleifera assessed as inhibition of root growth at 10 ug/ml at 28 +/- 1 degC measured after 65 hr by root test; outline: as §2
[19] = test system: Digitaria sanguinalis; assay: Herbicidal activity against Digitaria sanguinalis (hairy crabgrass) assessed as inhibition in green house at 1500 g/ha post-emergence treatment measured after 15 days; settings: 360 h; outline: as §1
[20] = test system: Echinochloa crus-galli; assay: Herbicidal activity against Echinochloa crus-galli (barnyard grass) assessed as inhibition in green house at 93.75 g/ha pre-emergence treatment measured after 15 days; settings: 360 h; outline: as §1

Row | SMILES | inhibition at 750 g/ha [1] | inhibition at 187.5 g/ha [2] | inhibition at 1500 g/ha [3] | inhibition at 187.5 g/ha [4] | inhibition at 100 µg/mL [5] | inhibition at 93.75 g/ha [6] | inhibition at 10 µg/mL [7] | inhibition at 375 g/ha [8] | inhibition at 1500 g/ha [9] | inhibition at 750 g/ha [10] | inhibition at 1500 g/ha [11] | inhibition at 1500 g/ha [12] | inhibition at 100 µg/mL [13] | inhibition at 375 g/ha [14] | inhibition at 1500 g/ha [15] | inhibition at 1500 g/ha [16] | inhibition at 1500 g/ha [17] | inhibition at 10 µg/mL [18] | inhibition at 1500 g/ha [19] | inhibition at 93.75 g/ha [20]
1 | CCOc1ccc(/C(O)=C2\C(=O)CN(C(C)C)C2=O)cc1 | 98% | 52% | 98% | 84% | 80% | 22% | 79% | 94% | 100% | 96% | 0% | 0% | 82% | 94% | 19% | 0% | 0% | 8% | 0% | 8%
2 | COc1ccc(/C(O)=C2\C(=O)CN(C(C)C)C2=O)c(OC)c1 | 100% | 93% | – | 68% | 80% | 0% | 78% | 77% | – | 93% | – | – | 69% | 100% | – | – | – | 27% | – | 34%
3 | COc1ccc(/C(O)=C2\C(=O)CN(C3CC3)C2=O)cc1 | 69% | – | 57% | – | 66% | – | 62% | 69% | 81% | 73% | 0% | 0% | 70% | 7% | 0% | 0% | 0% | 35% | 0% | –
4 | CCOc1ccc(/C(O)=C2\C(=O)CN(C3CC3)C2=O)cc1 | 99% | 0% | 42% | 18% | 79% | – | 78% | 33% | 100% | 77% | 13% | 0% | 47% | 13% | 0% | 6% | 0% | 0% | 6% | –
5 | CC(C)N1CC(=O)/C(=C(/O)c2cccc(Oc3ccccc3)c2)C1=O | – | – | 0% | – | 67% | – | 57% | – | 0% | – | 9% | 0% | 81% | – | 0% | 0% | 0% | 0% | 0% | –
6 | CS(=O)(=O)c1ccc(C(=O)C2C(=O)CCCC2=O)c(Cl)c1 [SULCOTRIONE] | 100% | 93% | – | 100% | – | 100% | – | 100% | – | 100% | – | – | – | 100% | – | – | – | – | – | 70%
